This sample holds only a part of the variants without activity.
B1: tRNA (parent)
chain: GUUCCGUUGGCGUAAUGGUAACGCGUCUCCCUCCUAAGGAGAAGACUGCGGGUUCGAGUCCCGUACGGAACG

Variants of: B1
Experiment: yeast fitness relative to wild type (ratio to wild type); higher = fitter; tRNA-Arg(CCU), competitive growth, 37 C, YPD
How it was run: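 The tRNA-Arg(CCU) gene variants were made by chemical synthesis with a 3% per-site mutation rate at 69 sites and inserted at the native genomic locus of Saccharomyces cerevisiae. After pooling, the strains were competed in YPD at 37°C for 24 hours in six parallel replicates. Gene amplicons from the start population and each end population were read by 100-nucleotide paired-end sequencing, and Darwinian fitness relative to wild type was taken from genotype frequency changes. Genotypes needed ≥ 100 starting reads, and estimates < 0.5 were set to 0.5.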

Q: For GUUCCGUUGGCGUAAUGGUAACGUGUCUCCCUCCUAAGGAGAAGACUGCGGGUUGGCGUCCCGUACGGAACG, which yeast fitness is on record?
A: Its yeast fitness is no more than 0.5.

Q: With GUUCCGUUGGCGUAAUGGUAACGUGUCUCCCUCCUAAGGAGAAGACUGCGGGUUCGAGUCCUGUACGGAACG as the variant, how does the yeast fitness read?
A: Its yeast fitness is 0.976.

Q: With GUUCCGUUGGCGUAAUGGUAACGUGUCUCCCUCCUAAGGAGAAGACUGUGGGUUGGAGUCCCGUACGGAUCG as the variant, how does the yeast fitness read?
A: The yeast fitness was 0.559.

Q: For GUUCCGUUGGCGUAAUGGUAACGUGUCUCCCUCCUAAGGAGAAGAUUGCGCGUUCGAGUCCCGUACGGAACG, which yeast fitness is on record?
A: The yeast fitness was no more than 0.5.

Q: With GUUCCGUUGGCGUAAUGGUAACGUGUCUCCCUUGUAAGGUGAAGACUGCGGGUUCGAGUCCCGUACGGAACG as the variant, how does the yeast fitness read?
A: The yeast fitness was no more than 0.5.

Q: For GUUCCGUUGGCGUAAUGGUAACGUGUCUCCCUCCUAAGGAGAAGACUGCGGGUUCGAGUCGCCUACGGAACG, which yeast fitness is on record?
A: The yeast fitness was 0.537.

Q: Which yeast fitness does the source give for GUUCCGUUGGCGUAAUGGUAACGUGUCUCCCUCUUAAGGAGAAGACUGCGGGUUCGAGUCUCGUACGGAACG here?
A: The yeast fitness was 0.545.

Q: Which yeast fitness does the source give for GUUCCGUUGGCGUAAUGGUAACGUGUCUCCCUCUGAAGGAGAAGACUGCGGGUUCGAGUCCCGUACGGAACG here?
A: The yeast fitness was no more than 0.5.

Q: For GUUCCGUUGGCGUAAUGGUAACGUGUCUCCCUCCUAAGGAGAAGACUGGGGGUUCGAGUCCCGUUCGGAACG, which yeast fitness is on record?
A: The yeast fitness was no more than 0.5.

Q: With GUUCCGUUGGCGUAAUGGUAACGUGUCUCCCUCUUAAGGAGAAGACUCCGGGUUCGAGUCCCGUACGGAACG as the variant, how does the yeast fitness read?
A: Its yeast fitness is no more than 0.5.

Q: With GUUCCGUUGGCGUAAUGGUAACGUGUCUCCCUCCUAAGGAGAAGACUGGGGCUUCGAGUCCCGUACGGAACG as the variant, how does the yeast fitness read?
A: The yeast fitness was 0.503.

Q: Which yeast fitness does the source give for GUUCCGUUGGCGUAAUGGUAACGUGUCUCCCUCCUAAGGAGAAGACUGCGGGUUGGAGUCCCCUACGGAACG here?
A: The yeast fitness was 0.528.

Q: For GUUCCGUUGGCGUAAUGGUAACGUGUCUCCCUCCUAAGGAGAAGACUGCGGGUUAAAGUCCCGUACGGAACG, which yeast fitness is on record?
A: The yeast fitness was 0.555.

Q: For GUUCCGUUGGCGUAAUGGUAACGUGUCUCCCUCCUAAGGAGAAGACUGCGGGUUCGAGUCACGUACAGAACG, which yeast fitness is on record?
A: Its yeast fitness is no more than 0.5.

Q: With GUUCCGUUGGCGUAAUGGUAACGUGUCUCCCUCGUAAGGUGAAGACUGCGGGUUCGAGUCCCGUACAGAACG as the variant, how does the yeast fitness read?
A: Its yeast fitness is no more than 0.5.

Q: With GUUCCGUUGGCGUAAUGGUAACGUGUCUCCCUCCUAAGGAGAAGACUGCGGGUUUGAGACCCGUACGGAACG as the variant, how does the yeast fitness read?
A: The yeast fitness was 0.535.

Q: With GUUCCGUUGGCGUAAUGGUAACGUGUCUCCCUCGUAAGGAGAAGACUGCGGGUUCGAGUCCCUUACGGAUCG as the variant, how does the yeast fitness read?
A: Its yeast fitness is 0.542.

Q: With GUUCCGUUGGCGUAAUGGUAACGUGUCUCCCUUAUAAGGAGAAGACUGCGGGUUCGAGUCCCGUACGGAACG as the variant, how does the yeast fitness read?
A: Its yeast fitness is 0.555.

Q: Which yeast fitness does the source give for GUUCCGUUGGCGUAAUGGUAACGUGUCUCCCUCGUAAGGAGAAGACUGCGGGUUCGAGUCCCGUACGGUACG here?
A: The yeast fitness was 0.506.

Q: For GUUCCGUUGGCGUAAUGGUAACGUGUCUCCCUCCUAAGGAGAAGACUGAGGGUUCGAGUCCCGCACGGAACG, which yeast fitness is on record?
A: The yeast fitness was 1.04.

Q: With GUUCCGUUGGCGUAAUGGUAACGUGUCUCCCUCUUAAGGAGAAGACUGCGGGUUCGAGGCCCGUACGGAACG as the variant, how does the yeast fitness read?
A: The yeast fitness was no more than 0.5.

Q: For GUUCCGUUGGCGUAAUGGUAACGUGUCUCCCUCCUAAGGAGAAGACUGUGGGUUCCAGUCCCGUACGGAACG, which yeast fitness is on record?
A: Its yeast fitness is 0.542.

Q: With GUUCCGUUGGCGUAAUGGUAACGUGUCUCCCUCCUAAGGAGAAGAGUGCGGGUUCGAGUCCCGUUCGGAACG as the variant, how does the yeast fitness read?
A: Its yeast fitness is 0.782.

Q: Which yeast fitness does the source give for GUUCCGUUGGCGUAAUGGUAACGUGUCUCCCUCCUAAGGAGAAGACUGCGGGUUUGAGUCCCGUACGCAACG here?
A: The yeast fitness was 0.552.

Q: With GUUCCGUUGGCGUAAUGGUAACGUGUCUCCCUCCUAAGGAGAAGACUGGGGGUUCGAGUCCCGUAAGGAACG as the variant, how does the yeast fitness read?
A: The yeast fitness was 0.593.

Q: With GUUCCGUUGGCGUAAUGGUAACGUGUCUCCCUCCUAAGGAGAAGACUGCGGGUUCGAGUCCAGUACGGGACG as the variant, how does the yeast fitness read?
A: The yeast fitness was 0.502.

Q: With GUUCCGUUGGCGUAAUGGUAACGUGUCUCCCUCCUAAGGAGAAGACUGCGGGUUCGAGUCCAGUACGGCACG as the variant, how does the yeast fitness read?
A: The yeast fitness was 0.524.

Q: For GUUCCGUUGGCGUAAUGGUAACGUGUCUCCCUCCUAAGGAGAAGAUUGCGGGUUCGAGUUCCGUACGGAACG, which yeast fitness is on record?
A: Its yeast fitness is 0.513.

Q: For GUUCCGUUGGCGUAAUGGUAACGUGUCUCCCUCCUAAGGAGAAGAAUGCGGGUUCGAGUCCCGUGCGGAACG, which yeast fitness is on record?
A: Its yeast fitness is 0.7.

Q: Which yeast fitness does the source give for GUUCCGUUGGCGUAAUGGUAACGUGUCUCCCUCCUAAGGAGAAGACUGCGGGUUCGAGUACCAUACGGAACG here?
A: Its yeast fitness is no more than 0.5.

Q: For GUUCCGUUGGCGUAAUGGUAACGUGUCUCCCUCUUAAGGAGAAGACUGCGGGUUCGUGUCCCGUACCGAACG, which yeast fitness is on record?
A: Its yeast fitness is no more than 0.5.

Q: With GUUCCGUUGGCGUAAUGGUAACGUGUCUCCCUCAUAAGGAGAAGACUGCGGGUUCGAGUCCCGUACGGAACG as the variant, how does the yeast fitness read?
A: The yeast fitness was 0.783.

Q: For GUUCCGUUGGCGUAAUGGUAACGUGUCUCCCUCGUAAGGGGAAGACUGCGGGUUCGAGUCCCGUACGGAACG, which yeast fitness is on record?
A: Its yeast fitness is no more than 0.5.

Q: With GUUCCGUUGGCGUAAUGGUAACGUGUCUCCCUCUUAAGGAGAAGACUGCGGGUUCGAGUCCCGUACGGAGCG as the variant, how does the yeast fitness read?
A: The yeast fitness was 0.592.

Q: Which yeast fitness does the source give for GUUCCGUUGGCGUAAUGGUAACGUGUCUCCCUCCUAAGGAGAAGAGUGCGGGUCCGAGUCCAGUACGGAACG here?
A: Its yeast fitness is no more than 0.5.

Q: With GUUCCGUUGGCGUAAUGGUAACGUGUCUCCCUCCUAAGGAGAAGACUGCGGGUUCGAGUACCGUAGGGAACG as the variant, how does the yeast fitness read?
A: Its yeast fitness is 0.606.

Q: With GUUCCGUUGGCGUAAUGGUAACGUGUCUCCCUGUUAAGGAGAAGACUGCGGGUUCGUGUCCCGUACGGAACG as the variant, how does the yeast fitness read?
A: The yeast fitness was 0.583.

Q: Which yeast fitness does the source give for GUUCCGUUGGCGUAAUGGUAACGUGUCUCCCUCAUAAGGAGAAGACUCCGGGUUCGAGUCCCGUACGGAACG here?
A: Its yeast fitness is 0.693.

From the RNAGym collection of RNA variant scans (doi:10.1126/science.aae0568)
